Test [1] deals with T1, Translocator protein (Rattus norvegicus, UniProt P16257). Nature of the test: (§1) Displacement of [3H]-PK 11195 from rat peripheral (mitochondrial) benzodiazepine receptor.
Test [2] concerns the target T1, Translocator protein. Described as §1. In a few lines:
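Male CD rat (~150 g) cerebral cortex membranes washed in 50 mM phosphate-buffered saline, pH 7.4. 10 mg wet tissue incubated 120 min at 4 °C with 1 nM [3H]PK 11195 and 8–12 drug concentrations. Nonspecific binding defined with 1 μM PK 11195. Filtration, scintillation counting. IC50 by nonlinear curve fitting; triplicate points.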
This is another data set of the same source.

T1 sequence (P16257 whole entry, looked up): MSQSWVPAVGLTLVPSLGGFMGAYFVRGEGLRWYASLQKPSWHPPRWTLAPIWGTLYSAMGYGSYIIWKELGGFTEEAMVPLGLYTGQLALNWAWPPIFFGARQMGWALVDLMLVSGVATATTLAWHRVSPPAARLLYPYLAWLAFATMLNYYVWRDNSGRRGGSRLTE

As to `CC(=O)OC1=C(c2ccccc2F)Sc2ccccc2-n2cccc21`, the IC50 at Translocator protein [1] and on Translocator protein [2] was 38 nM throughout.
As for `CN(C)C(=O)OC1=C(c2ccccc2F)Sc2ccccc2-n2cccc21`, the IC50 is 31 nM on Translocator protein [1] and 30.9 nM on Translocator protein [2].
`COc1ccc(C2=C(OC(=O)N(C)C)c3cccn3-c3ccccc3S2)cc1`: at Translocator protein [2], the IC50 is 9.12 nM.
At Translocator protein [2], `COc1ccc(C2C(=O)c3cccn3-c3ccccc3[S+]2[O-])cc1` (stereo not given) gave an IC50 of 22900 nM.
Same read-out and setting: next, `COc1ccc(C2=C(OC(=O)c3cc(OC)c(OC)c(OC)c3)c3cccn3-c3cc(Cl)ccc3S2)cc1`: 100000 nM; `CN(C)C(=O)OC1=C(c2ccccc2)Sc2ccccc2-n2cccc21`: 9.12 nM.
On the same count and under the same terms, next, `CCC(=O)OC1=C(c2ccc(OC)cc2)Sc2ccccc2-n2cccc21`: 29.5 nM.
Still for that read-out and setting: next, `CC(=O)OC1=C(c2ccccc2)Sc2ccccc2-n2cccc21`: 19.5 nM; `COc1ccc(C2=C(OC(=O)N(C)C)c3cccn3-c3cc(Cl)ccc3S2)cc1`: 166 nM.
Turning to `CCCC(=O)OC1=C(c2ccccc2)Sc2ccccc2-n2cccc21`, the IC50 on Translocator protein [2] is 21.4 nM.
As for `CC(=O)OC1=C(c2ccccc2)Sc2ccc(C)cc2-n2cccc21`, the IC50 at Translocator protein [1] was 675 nM; at Translocator protein [2] it was 676 nM.
On Translocator protein [2], `COc1ccc(C2=C(OC(=O)c3cc(OC)c(OC)c(OC)c3)c3cccn3-c3ccccc3S2)cc1` gave an IC50 of 100000 nM.
Molecule `COc1ccc(C2=C(OC(C)=O)c3cccn3-c3ccccc3S2(=O)=O)cc1` showed an IC50 on Translocator protein [2] of 631 nM.
`CN(C)C(=O)OC1=C(c2ccccc2)Sc2c(Cl)cccc2-n2cccc21`: the IC50 on Translocator protein [1] was 4 nM; on Translocator protein [2], 3.98 nM.
Take `COc1ccc(C2=C(OC(C)=O)c3cccn3-c3cccc(Cl)c3S2)cc1`: the IC50 on Translocator protein [2] is 20.4 nM.
Regarding `CC(=O)OC1=C(c2ccccc2)Sc2cc(C)ccc2-n2cccc21`, the IC50 at Translocator protein [1] and on Translocator protein [2] was 112 nM throughout.
On to `CCC(=O)OC1=C(c2ccccc2)Sc2ccccc2-n2cccc21`, for which the IC50 at Translocator protein [2] was 66.1 nM.
On Translocator protein [2], `COc1ccc(C2=C(OC(=O)N(C)C)c3cccn3-c3cc(C(F)(F)F)ccc3S2)cc1` showed an IC50 of 295 nM.
With `CC(=O)OC1=C(c2ccc(Cl)cc2)Sc2ccccc2-n2cccc21`, the IC50 was 30 nM at Translocator protein [1] and 30.2 nM on Translocator protein [2].
At Translocator protein [2], `COc1ccc(C2=C(OC(=O)c3ccncc3)c3cccn3-c3ccccc3S2)cc1` showed an IC50 of 100000 nM.
Still for that read-out and setting: next, `CCCCCC(=O)OC1=C(c2ccccc2)Sc2ccccc2-n2cccc21`: 23.4 nM.
With `CC(=O)OC1=C(c2ccccc2)Sc2c(Cl)cccc2-n2cccc21`, the IC50 at Translocator protein [2] is 7.59 nM.
On the same count and under the same terms, next, `COc1ccc(C2=C(OC(=O)c3cc(OC)c(OC)c(OC)c3)c3cccn3-c3cc(C(F)(F)F)ccc3S2)cc1`: 100000 nM.
Take `CC(=O)OC1=C(c2ccc(F)cc2)Sc2ccccc2-n2cccc21`: the results for the IC50 on Translocator protein [1] and on Translocator protein [2] were 28 nM and 28.2 nM, respectively.
Molecule `CCCC(=O)OC1=C(c2ccc(OC)cc2)Sc2ccccc2-n2cccc21` gave an IC50 on Translocator protein [2] of 27.5 nM.
On the same count and under the same terms, next, `COc1ccc(C2=C(OC(=O)c3cccnc3)c3cccn3-c3ccccc3S2)cc1`: 100000 nM; `O=C1c2cccn2-c2ccccc2S(=O)(=O)C1c1ccccc1` (stereo not given): 100000 nM.
Still for that read-out and setting: next, `CS(=O)(=O)OC1=C(c2ccccc2)Sc2ccccc2-n2cccc21`: 57.5 nM.

The values above are taken from ChEMBL document CHEMBL1127419, “A comparative molecular field analysis model for 6-arylpyrrolo[2,1-d] [1,5]benzothiazepines binding selectively to the mitochondrial benzodiazepine receptor” (J Med Chem, 1994).
